Nine compounds from the M2OR odorant receptor database can be followed below.

Holding throughout (conditions): stereoisomer not certain
One test has as its target T1, Or10j5 (Mus musculus) (UniProt Q62007).
T1 sequence (whole entry): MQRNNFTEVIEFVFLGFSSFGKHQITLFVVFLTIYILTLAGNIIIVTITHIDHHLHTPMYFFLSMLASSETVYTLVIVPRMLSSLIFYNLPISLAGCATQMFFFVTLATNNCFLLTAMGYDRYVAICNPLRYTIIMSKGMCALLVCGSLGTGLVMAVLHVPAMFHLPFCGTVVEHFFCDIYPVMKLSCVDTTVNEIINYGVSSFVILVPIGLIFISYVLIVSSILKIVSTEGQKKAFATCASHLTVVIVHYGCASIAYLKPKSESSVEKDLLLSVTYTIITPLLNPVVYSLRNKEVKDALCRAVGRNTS
Put shortly: (§1)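 Transient luciferase assays in mammalian cell lines were common, though methods varied by source. The values come from published papers and their supplementary material, with extra details from the original authors when needed. Responsive refers to a measured signal the original authors judged statistically different from baseline, and non-responsive (inactive) to the remainder.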

For a further test, the target named is T2, Or1m1 (Mus musculus) (UniProt Q8VFM9).
T2 sequence (whole entry): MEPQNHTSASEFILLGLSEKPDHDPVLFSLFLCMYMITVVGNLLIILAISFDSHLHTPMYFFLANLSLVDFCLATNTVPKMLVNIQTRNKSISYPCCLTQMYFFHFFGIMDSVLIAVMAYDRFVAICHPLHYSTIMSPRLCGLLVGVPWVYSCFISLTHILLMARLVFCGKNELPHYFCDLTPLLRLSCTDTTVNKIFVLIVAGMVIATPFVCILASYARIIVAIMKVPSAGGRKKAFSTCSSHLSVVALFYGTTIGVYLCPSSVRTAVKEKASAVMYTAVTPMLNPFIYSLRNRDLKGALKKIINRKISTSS
Put shortly:
as §1

Another test deals with T3, Or2c1 (Mus musculus) (UniProt P23275).
T3 sequence (whole entry): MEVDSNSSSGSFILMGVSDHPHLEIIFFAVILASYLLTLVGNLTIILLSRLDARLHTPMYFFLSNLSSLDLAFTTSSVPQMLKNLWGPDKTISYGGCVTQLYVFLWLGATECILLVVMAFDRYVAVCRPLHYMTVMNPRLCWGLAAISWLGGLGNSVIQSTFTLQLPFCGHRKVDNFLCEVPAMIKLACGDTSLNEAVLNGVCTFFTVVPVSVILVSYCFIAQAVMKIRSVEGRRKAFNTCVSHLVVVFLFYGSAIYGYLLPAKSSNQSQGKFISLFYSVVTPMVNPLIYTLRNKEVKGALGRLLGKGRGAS
Summed up: as §1

The next test addresses T4, Or5ar1 (Mus musculus) (UniProt Q8VGS3).
T4 sequence (whole entry): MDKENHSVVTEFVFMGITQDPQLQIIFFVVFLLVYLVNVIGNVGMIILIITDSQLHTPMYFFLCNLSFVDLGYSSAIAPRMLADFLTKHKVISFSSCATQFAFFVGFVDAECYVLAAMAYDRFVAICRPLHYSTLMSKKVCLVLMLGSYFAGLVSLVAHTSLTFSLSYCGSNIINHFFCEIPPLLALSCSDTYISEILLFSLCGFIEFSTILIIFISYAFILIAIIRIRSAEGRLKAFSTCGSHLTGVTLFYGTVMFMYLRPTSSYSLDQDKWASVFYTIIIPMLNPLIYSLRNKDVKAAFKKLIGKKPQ
Put shortly:
as §1

The target in a further test is T5, OR9A4 (Homo sapiens) (UniProt Q8NGU2).
T5 sequence (whole entry): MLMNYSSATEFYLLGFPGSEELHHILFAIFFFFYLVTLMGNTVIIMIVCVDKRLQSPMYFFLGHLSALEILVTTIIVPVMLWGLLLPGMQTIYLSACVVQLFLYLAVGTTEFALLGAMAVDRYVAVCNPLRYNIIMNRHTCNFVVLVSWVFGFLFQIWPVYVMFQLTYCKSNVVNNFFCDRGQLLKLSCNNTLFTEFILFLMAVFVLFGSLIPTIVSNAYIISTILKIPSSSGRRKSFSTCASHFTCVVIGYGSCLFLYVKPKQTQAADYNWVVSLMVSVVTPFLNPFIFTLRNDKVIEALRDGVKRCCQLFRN
Put shortly: as §1

The target of the next test is T6, OR9G1 (Homo sapiens) (UniProt Q8NH87).
T6 sequence (whole entry): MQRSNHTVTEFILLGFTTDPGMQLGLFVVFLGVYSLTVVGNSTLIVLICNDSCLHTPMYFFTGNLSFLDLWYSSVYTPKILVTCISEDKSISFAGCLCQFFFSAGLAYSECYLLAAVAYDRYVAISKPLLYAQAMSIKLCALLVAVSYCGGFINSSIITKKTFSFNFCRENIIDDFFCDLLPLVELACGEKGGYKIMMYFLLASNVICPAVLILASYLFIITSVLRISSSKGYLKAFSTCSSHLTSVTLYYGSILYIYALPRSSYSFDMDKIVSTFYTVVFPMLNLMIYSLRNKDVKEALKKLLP
Summed up: as §1

Another test deals with T7, OR9G4 (Homo sapiens) (UniProt Q8NGQ1).
T7 sequence (whole entry): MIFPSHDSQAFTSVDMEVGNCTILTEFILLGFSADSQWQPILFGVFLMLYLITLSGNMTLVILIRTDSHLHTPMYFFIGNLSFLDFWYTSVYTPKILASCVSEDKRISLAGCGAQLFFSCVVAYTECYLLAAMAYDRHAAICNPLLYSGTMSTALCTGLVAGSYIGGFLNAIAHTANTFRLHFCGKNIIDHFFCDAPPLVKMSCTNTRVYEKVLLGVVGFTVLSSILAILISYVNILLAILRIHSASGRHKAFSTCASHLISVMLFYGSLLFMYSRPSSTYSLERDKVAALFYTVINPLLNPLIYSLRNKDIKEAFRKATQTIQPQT
Summed up: as §1

For the next test, the system named is T8, OR9G4 H6Y N206D V222A.
T8 sequence (whole entry): T7 sequence (whole entry) with H6Y, N206D, V222A
Summed up: as §1

A further test concerns T9, OR9G4 N206D V222A.
T9 sequence (whole entry): T7 sequence (whole entry) with N206D, V222A
Put shortly:
as §1

For the next test, the target named is T10, OR9G9 (Homo sapiens) (UniProt P0C7N8).
T10 sequence (whole entry): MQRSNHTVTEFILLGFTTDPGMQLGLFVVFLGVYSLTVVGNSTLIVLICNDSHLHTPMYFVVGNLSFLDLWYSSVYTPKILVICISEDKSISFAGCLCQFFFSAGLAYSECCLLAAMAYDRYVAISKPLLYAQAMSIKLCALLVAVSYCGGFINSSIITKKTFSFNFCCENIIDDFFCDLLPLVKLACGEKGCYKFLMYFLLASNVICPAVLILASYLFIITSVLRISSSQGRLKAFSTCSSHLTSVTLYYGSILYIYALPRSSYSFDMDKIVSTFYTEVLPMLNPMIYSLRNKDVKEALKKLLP
Summed up: as §1

Another test deals with T11, OR9I1 (Homo sapiens) (UniProt Q8NGQ6).
T11 sequence (whole entry): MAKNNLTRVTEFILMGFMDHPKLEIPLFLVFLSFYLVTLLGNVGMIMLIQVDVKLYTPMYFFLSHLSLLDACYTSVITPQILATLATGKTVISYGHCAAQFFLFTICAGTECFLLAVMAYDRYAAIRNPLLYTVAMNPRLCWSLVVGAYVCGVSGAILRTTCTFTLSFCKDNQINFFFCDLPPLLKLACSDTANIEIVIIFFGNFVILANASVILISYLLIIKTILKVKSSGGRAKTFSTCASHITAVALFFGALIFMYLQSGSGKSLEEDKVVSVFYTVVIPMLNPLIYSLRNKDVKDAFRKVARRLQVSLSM
Summed up: as §1

In the next test the test system is T12, OR9K2 R207H.
T12 sequence (whole entry): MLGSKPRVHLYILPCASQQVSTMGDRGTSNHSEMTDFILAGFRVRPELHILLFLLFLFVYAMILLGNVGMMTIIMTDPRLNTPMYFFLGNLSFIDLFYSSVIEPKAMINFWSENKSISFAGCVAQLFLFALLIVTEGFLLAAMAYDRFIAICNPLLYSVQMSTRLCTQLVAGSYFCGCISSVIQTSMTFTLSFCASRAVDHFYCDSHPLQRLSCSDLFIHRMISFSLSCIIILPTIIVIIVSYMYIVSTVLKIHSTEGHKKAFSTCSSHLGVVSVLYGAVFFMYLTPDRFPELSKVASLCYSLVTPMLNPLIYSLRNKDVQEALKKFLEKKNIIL
Put shortly:
as §1

A further test has as its target T13, OR9Q1 (Homo sapiens) (UniProt Q8NGQ5).
T13 sequence (whole entry): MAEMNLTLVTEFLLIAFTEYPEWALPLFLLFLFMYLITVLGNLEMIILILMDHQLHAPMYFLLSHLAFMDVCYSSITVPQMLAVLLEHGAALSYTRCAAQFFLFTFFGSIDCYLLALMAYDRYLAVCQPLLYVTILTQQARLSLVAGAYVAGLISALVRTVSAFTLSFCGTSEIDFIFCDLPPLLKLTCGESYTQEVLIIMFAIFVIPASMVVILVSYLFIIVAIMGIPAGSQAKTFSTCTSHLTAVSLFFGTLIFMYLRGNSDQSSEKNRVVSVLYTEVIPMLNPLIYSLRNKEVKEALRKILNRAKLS
Summed up: as §1

A further test relates to T14, OR9Q1 A83T.
T14 sequence (whole entry): T13 sequence (whole entry) with A83T
Summed up:
as §1

Another test deals with T15, OR9Q2 (Homo sapiens) (UniProt Q8NGE9).
T15 sequence (whole entry): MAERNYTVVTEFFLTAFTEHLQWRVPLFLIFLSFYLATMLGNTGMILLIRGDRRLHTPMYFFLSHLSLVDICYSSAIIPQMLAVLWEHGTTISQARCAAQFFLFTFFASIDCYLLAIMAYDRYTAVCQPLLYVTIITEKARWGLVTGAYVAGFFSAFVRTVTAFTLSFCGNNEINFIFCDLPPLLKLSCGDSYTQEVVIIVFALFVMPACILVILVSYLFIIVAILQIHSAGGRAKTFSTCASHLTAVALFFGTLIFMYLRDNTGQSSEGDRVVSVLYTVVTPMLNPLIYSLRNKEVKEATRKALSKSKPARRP
Summed up:
as §1

For another test, the system named is T16, OR9Q2 C179R.
T16 sequence (whole entry): T15 sequence (whole entry) with C179R
Put shortly:
as §1

The target in the next test is T17, OR9K2 (Homo sapiens) (UniProt Q8NGE7).
T17 sequence (whole entry): T12 sequence (whole entry) with H207R
Summed up: as §1

Substitutions are numbered along the chain they refer to.
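Also: active if original authors judged signal statistically different from baseline.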

Take `CCCCCCO`: the “odorant receptor agonist call” value in the test with Or10j5 (Mus musculus), with Or1m1 (Mus musculus), with Or2c1 (Mus musculus) and in the test with Or5ar1 (Mus musculus) was “inactive” each time.
For the compound `CCCCCCC=CCCC=O`, the “odorant receptor agonist call” value in the test with OR9A4 (Homo sapiens), with OR9G1 (Homo sapiens), in the test with OR9G4 (Homo sapiens), with OR9G4 H6Y N206D V222A, in the test on OR9G4 N206D V222A and with OR9G9 (Homo sapiens) was “inactive” in each case. Also, the “odorant receptor agonist call” value in the test with OR9I1 (Homo sapiens), in the test on OR9K2 R207H, with OR9Q1 (Homo sapiens), in the test on OR9Q1 A83T, with OR9Q2 (Homo sapiens) and with OR9Q2 C179R was “inactive” in each case.
As for `O=C([O-])CCCCCCCC(=O)[O-].[H+].[H+]`, the “odorant receptor agonist call” value with Or10j5 (Mus musculus), with Or1m1 (Mus musculus) and in the test with Or5ar1 (Mus musculus) was “inactive” throughout.
`CCCCCCCCCC(=O)[O-].[H+]`: the “odorant receptor agonist call” value with Or10j5 (Mus musculus), with Or1m1 (Mus musculus) and with Or5ar1 (Mus musculus) was “inactive” each time. Besides, in the test with Or2c1 (Mus musculus), the “odorant receptor agonist call” value is “active”.
Turning to `CCC(S)C(C)CO` (stereo not given), the “odorant receptor agonist call” value in the test with OR9A4 (Homo sapiens), with OR9G1 (Homo sapiens), in the test with OR9G4 (Homo sapiens), with OR9G9 (Homo sapiens), in the test with OR9I1 (Homo sapiens) and with OR9K2 (Homo sapiens) was “inactive” in each case. The “odorant receptor agonist call” value in the test with OR9Q1 (Homo sapiens) and in the test with OR9Q2 (Homo sapiens) was “inactive” each time.
Regarding `CCCCCCCCCCCC(=O)O`, the “odorant receptor agonist call” value with Or10j5 (Mus musculus) was “inactive”.
Same read-out and setting: the value for `CCCCOC(=O)CCC` was “inactive”.
Turning to `CCCCC(=O)O`, the “odorant receptor agonist call” value with Or10j5 (Mus musculus), in the test with Or1m1 (Mus musculus), in the test with Or2c1 (Mus musculus) and with Or5ar1 (Mus musculus) was “inactive” throughout.
With `CCCCCC(S)C(C)CO` (stereo not given), the “odorant receptor agonist call” value with OR9A4 (Homo sapiens), with OR9G1 (Homo sapiens), with OR9G4 (Homo sapiens), with OR9G9 (Homo sapiens), with OR9I1 (Homo sapiens) and with OR9K2 (Homo sapiens) was “inactive” throughout. Moreover, the “odorant receptor agonist call” value with OR9Q1 (Homo sapiens) and with OR9Q2 (Homo sapiens) was “inactive” throughout.
